Key:
T47D cells = assay: Annexin V apoptosis flow cytometry; format: cell-based; settings: 1 μM PA 1 or equivalent paclitaxel
human recombinant DR5 = human recombinant DR5 (Homo sapiens, UniProt O14763); assay: Surface plasmon resonance against immobilized DR5; format: binding; settings: SPR, immobilized DR5, running buffer pH 7.0
Method in brief: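 About 2000 RU of recombinant human DR5 was EDC/NHS-coupled to a dextran chip from 10 ug/mL in 15 mM Na acetate pH 5.6, then ethanolamine-capped. Running buffer was 10 mM phosphate, 150 mM NaCl, 3 mM EDTA, 0.01% Tween 20. Analytes were quantified by A280 and tested at 62 nM targeting PA. Association was 8 min and dissociation 10 min at 30 uL/min, with 25 mM HCl 30 s regeneration.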

Sequence of human recombinant DR5 (O14763 56-440): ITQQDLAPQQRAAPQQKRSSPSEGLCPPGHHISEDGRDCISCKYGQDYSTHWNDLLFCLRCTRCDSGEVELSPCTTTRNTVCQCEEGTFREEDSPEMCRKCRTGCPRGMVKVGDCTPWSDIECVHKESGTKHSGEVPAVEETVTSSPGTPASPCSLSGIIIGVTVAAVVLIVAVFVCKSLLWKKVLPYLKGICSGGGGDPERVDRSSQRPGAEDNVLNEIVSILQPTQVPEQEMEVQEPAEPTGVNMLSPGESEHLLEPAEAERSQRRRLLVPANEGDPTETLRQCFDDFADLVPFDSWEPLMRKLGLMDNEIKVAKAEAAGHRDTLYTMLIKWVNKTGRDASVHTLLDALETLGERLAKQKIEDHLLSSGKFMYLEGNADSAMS

Row | Molecule | Annexin V binding / cell death (in words) (T47D cells) | Binding to DR5 (in words) (human recombinant DR5)
1 | CC(=O)O[C@H]1C(=O)[C@@]2(C)[C@H]([C@H](OC(=O)c3ccccc3)[C@]3(O)C[C@H](OC(=O)[C@H](O)[C@@H](NC(=O)c4ccccc4)c4ccccc4)C(C)=C1C3(C)C)[C@]1(OC(C)=O)CO[C@@H]1C[C@@H]2O [Paclitaxel, paclitaxel] | statistically significant increase in annexin V binding | –
2 | PEG2000-E2A6K(C12) [PA 4] | – | did not show any binding
